# Hits are enriched below; roughly 1.9% of the tested compounds scored in any of these assays.
# VIM-2 inh = VIM-2 metallo-beta-lactamase inhibitors, primary screen, biochemical, epi-absorbance readout, Pseudomonas aeruginosa enzyme | purified VIM-2, nitrocefin hydrolysis, epi-absorbance fluorescence | inhibition, % at 5.6 µM | hit rate 0.89% among 290,000 | AID 1527, 2009;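 active = inhibition above the mean of all tested compounds plus 3 SD, cutoff set per screening run, cut at about 7.5% in these data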;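 note: red hydrolysis product quenches plate fluorescence so inhibitors raise well fluorescence; 0% = enzyme with DMSO and 100% = DMSO without enzyme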
# NS3 helicase inh = inhibitors of HCV NS3 helicase, primary screen, biochemical, Cy5 molecular beacon fluorescence; Hepatitis C virus NS3 helicase; NS3 helicase DNA unwinding; inhibition, % at 10.9 µM; hit rate 0.56% among 290,000; AID 1800, 2009;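 active = inhibition above the mean of all tested compounds plus 3 SD, set per campaign, cut at about 35% in these data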;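 note: 0% = DMSO wells and 100% = thioflavine S control wells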
#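 System: HCV NS3 helicase fragment; control set: DMSO and thioflavine S; technique: Cy5 fluorescence at 0 and 60 min, beacon hairpin quenching; reagent: beacon DNA duplex substrate plus ATP; replicates: singlicate; schedule: 1 h reaction at 25 °C, ATP-initiated; medium: MOPS buffer pH 6.5 with MgCl2, DTT, Tween20, BSA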
# DNA FID counter-1 = compounds displacing fluorescent DNA intercalator, primary screen, artefact control for HCV NS3 helicase inhibitor project, biochemical, FID fluorescence; inhibition, % at 7.9 µM; hit rate 0.17% among 290,000; DNA fluorescent intercalator displacement;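 note: 0% = vehicle and 100% = reference compound; higher means more ethidium bromide displaced from hairpin DNA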
# IMP-1 inh = IMP-1 metallo-beta-lactamase inhibitors, primary screen, biochemical, epi-absorbance readout, Pseudomonas aeruginosa enzyme; inhibition, % at 5.6 µM; hit rate 0.45% among 290,000; AID 1556, 2009; purified IMP-1, nitrocefin hydrolysis, epi-absorbance fluorescence;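 active = inhibition above the mean plus 3 SD of all compounds in the same screening run, cut at about 4.5% in these data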;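 note: 0% = IMP-1 with DMSO and 100% = DMSO wells lacking enzyme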
#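 Assay system: purified recombinant IMP-1 beta-lactamase. Input: IMP-1 0.2 nM before substrate addition. Buffer or medium: Zinc- and detergent-supplemented HEPES buffer, pH 7.1. Schedule: 25 °C, 15 min preincubation, 25 min reaction. Signal: Epi-absorbance fluorescence, 480 nm excitation, 530 nm emission. Evaluation: percent inhibition from optical density relative to buffer-blank wells.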
# NS3 helicase cf = HCV NS3 helicase inhibitors, retest, confirmation, biochemical, Cy5 molecular beacon fluorescence, triplicate; shares compounds with NS3 helicase inh; NS3 helicase DNA unwinding; inhibition, % at 10.9 µM; hit rate 31% among 1,600; AID 1943, 2009;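 active = inhibition above the mean of all tested compounds plus 3 SD, cutoff set per campaign, cut at about 36% in these data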
# DNA FID counter-2 = compounds displacing fluorescent DNA intercalator, artefact control for HCV NS3 helicase inhibitor project, biochemical, FID fluorescence, triplicate; shares compounds with NS3 helicase inh; DNA fluorescent intercalator displacement; inhibition, % at 7.9 µM; hit rate 4% among 1,600;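 note: 0% = vehicle and 100% = reference compound; higher means more displacement of ethidium bromide from the DNA hairpin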
# DNA FID DR = compounds displacing fluorescent intercalator from DNA, dose response, counter-screen for HCV NS3 helicase inhibitor project, biochemical, fluorescence; shares compounds with NS3 helicase inh; fluorescent intercalator displacement from DNA; IC50, µM; 120 tested, under 10 active; call rule not given here
# * hit, by the source's call; i = inactive; / = no result shown. Cut-off read from the data, not from the text of the source, unless noted: active = inhibition above about 37%; inactive = the rest.
SMILES,VIM-2 inh,NS3 helicase inh,DNA FID counter-1,IMP-1 inh,NS3 helicase cf,DNA FID counter-2,others
O=C1c2ccccc2-c2onc3ccc(NCc4ccco4)c1c23,-0.7,40.8*,-7.5,-2.5,21.1,-88.4,
CCOc1cc(/C=N/Nc2cccc(C(=O)O)c2)ccc1OCC(=O)N1CCCCC1,-2.4,3.5,-32.7,-1.2,/,/,
COc1ccc(CCNCc2ccc(OCc3ccc(Cl)nc3)c(OC)c2)cc1OC,-2.9,-7.0,14.1,-1.7,/,/,
CCC[C@H]1COCCS(=O)(=O)N1Cc1ccc(Br)cc1,-1.0,4.1,-21.0,-2.9,/,/,
CCCOC(=O)/C(=C\C=C\c1ccco1)NC(=O)c1ccccc1,-3.1,40.3*,-27.9,0.2,-5.5,-13.6,
N#CCSc1nc2sccc2c(=O)n1-c1ccccc1,-1.9,36.7*,-17.4,-1.3,-15.6,6.5,
CCCCc1c(O)nc(SCC(=O)O)[nH]c1=O,-1.6,-4.4,13.9,-1.4,/,/,
CCCCCC(=O)N/N=C/c1ccc([N+](=O)[O-])o1,-4.1,39.3*,-9.8,0.4,-10.1,2.2,
O=C(O)C1Nc2c(O)cccc2C2C=CCC12 (configuration not stated),11.7*,58.2*,0.3,-1.7,110.3*,13.7,DNA FID DR=>79.4
Cc1cccc(N2C(=O)C(O)=C(C(=O)c3cccs3)C2c2ccc(C(C)C)cc2)n1 (configuration not stated),-0.2,55.4*,-35.2,-2.4,78.5*,-9.6,DNA FID DR=>79.4
CCCOC(=O)/C(=C\c1ccc([N+](=O)[O-])o1)NC(=O)c1ccccc1,-2.7,38.2*,-20.2,-5.5,-16.2,-4.2,
CCN(Cc1ccccc1)C(=O)/C=C/c1ccccc1[N+](=O)[O-],0.1,-1.8,-12.9,-0.2,/,/,
C=CCNC(=S)N/N=C(\C)c1cccnc1,-0.4,5.9,-5.9,-3.9,/,/,
O=C(Nc1ccccc1)C1=C(O)CC(c2ccco2)CC1=Nc1ccccc1 (configuration not stated),-4.0,12.6,-2.8,-2.5,/,/,
O=C(NCCN1CCOCC1)c1ccc2c(c1)N(Cc1ccc(F)cc1)C(=O)CS2,-2.5,1.0,-1.8,-1.5,/,/,
CCOc1ccc(NC(=O)CC2SC(=O)N(c3ccccc3)C2=O)cc1 (configuration not stated),-2.8,38.0*,-7.8,-2.9,-13.0,8.7,
COc1ccc2nc(C)cc(SCC(=O)N/N=C/c3ccc(O)cc3O)c2c1,-3.8,-12.7,-3.1,-4.9,/,/,
CCOc1ccccc1-c1c2cc(O)c(=O)cc-2oc2cc(O)c(O)cc12,1.1,52.3*,-16.6,6.8*,93.8*,i,
Cc1ccc(-n2cccc2/C=C2\C(=N)N3N=C(C(C)C)SC3=NC2=O)cc1,-0.3,41.7*,-21.7,-2.6,35.5,-27.9,
CCOC(=O)Cn1nc(Cc2ccccc2)c2ccccc2c1=O,-1.1,-7.4,-18.1,0.6,/,/,
CCN(CC)C(=O)CSC1=N/C(=C/c2ccco2)C(=O)N1c1ccc(OC)c(Cl)c1,-3.9,38.2*,-26.5,-1.9,-8.9,-28.0,
CN(Cc1ccccc1)C(=O)CSc1nc2cc(C(=O)N3CCC(C(N)=O)CC3)ccc2c(=O)n1-c1ccccc1,-0.8,-2.7,-12.3,-2.3,/,/,
COc1ccc(CC(=O)NNC(=O)CSc2nc(C)c(C)c(=O)[nH]2)cc1,-2.7,-5.7,-1.2,0.1,/,/,
C/C(=C\C(=O)c1ccc(Cl)cc1)Nc1ccc(Br)cc1,-1.3,47.4*,1.9,-1.5,-0.1,7.7,
CCCCOc1[nH]c2nc(-c3ccco3)n(Cc3ccco3)c(=N)c2c1C#N,-2.8,39.0*,-8.1,-0.6,12.7,18.8,
SMILES,VIM-2 inh,NS3 helicase inh,DNA FID counter-1,IMP-1 inh,NS3 helicase cf,DNA FID counter-2,others
CCOC(=O)c1c(NC(=O)c2nn(C)cc2[N+](=O)[O-])sc(C)c1C,-4.0,12.3,4.3,-1.7,/,/,
CCOc1cccc(C2C(C(=O)c3ccc(C)o3)=C(O)C(=O)N2Cc2ccccc2)c1 (configuration not stated),-0.3,62.0*,-34.1,-0.1,78.6*,-28.6,DNA FID DR=>79.4
CC(C)c1ccc(N2CC(C)(C)C2=O)cc1,-3.2,17.0,-1.3,-2.1,/,/,
CC(C)c1ccc(NC2CCCN(C(=O)CN3C(=O)CSC3=O)C2)cc1 (configuration not stated),-0.5,-5.2,-19.7,-1.8,/,/,
Cc1cc(NCCCO)n2c(nc3ccccc32)c1C#N,6.4,0.1,-1.4,-2.5,/,/,
O=C1NC(c2ccccc2)CCO1 (configuration not stated),-1.8,56.5*,-14.8,-1.4,-10.3,12.9,
O=C(N/N=C/C=C/c1ccco1)/C(=C/c1ccccc1)NC(=O)c1ccccc1,-5.3,36.5*,-7.2,-3.0,53.9*,6.1,
O=C(CSc1nc(O)cc(=O)n1-c1ccccc1)NC1CCCCC1,-3.2,6.5,-9.9,2.7,/,/,
COc1cc(Br)c(-c2sc(Nc3ccccc3)n[n+]2-c2ccc(F)cc2)cc1OC,-3.9,45.3*,-16.6,-3.9,12.7,-5.0,
C=CCOc1cccc(C2C(C(=O)c3ccco3)=C(O)C(=O)N2Cc2ccco2)c1 (configuration not stated),-0.4,38.1*,-45.7,0.9,23.4,-15.8,
Cc1cc2c(cc1S(=O)(=O)NCCc1ccc(Cl)cc1)OCC(=O)N2,-1.0,-1.7,-13.0,-1.0,/,/,
NNC(=O)c1oc2nc(-c3ccco3)cc(-c3ccco3)c2c1N,-2.3,50.9*,-7.2,-3.1,3.2,-26.2,
Cc1ccc(-c2nc(=S)c3c(n2Cc2ccco2)CCCC3)cc1,-0.8,40.8*,-8.8,-3.9,18.3,-2.2,
CCc1cc2c(=O)n(Cc3ccco3)c(SCc3c(C)noc3C)nc2s1,-1.6,51.4*,-48.1,0.2,48.1*,-30.4,DNA FID DR=>79.4
CN(C)S(=O)(=O)c1cccc(NC(=S)N/N=C/c2cc(Br)ccc2O)c1,2.6,46.2*,-17.2,-2.4,53.1*,12.0,
CC(=O)OCCNc1cc(SCc2ccco2)c2nonc2c1[N+](=O)[O-],5.0,46.9*,0.5,1.5,-17.1,19.5,
O=c1cc(O)nc(SCc2ccccc2)n1-c1ccc(F)cc1,-0.3,58.8*,-23.7,-1.7,-1.5,-22.2,
CCOC(=O)C(C(C)=O)c1c(Br)c(O)c(O)c2c(C(=O)c3ccc(C)cc3)coc12 (configuration not stated),0.2,38.0*,-22.5,0.2,-3.3,15.9,
COc1ccc(C(=O)OC(C)C(=O)NC(C)CCc2ccccc2)c(OC)c1 (configuration not stated),-0.9,31.1,-38.6,-2.3,/,/,
